Mdm2-MdmX inh: inhibitors of human Mdm2-MdmX association, primary screen, cell-based, luminescence, split luciferase, SaOS-2, uHTS. Protein Mdm4 (Homo sapiens) + E3 ubiquitin-protein ligase Mdm2 (Homo sapiens), …. SaOS-2 split-luciferase Mdm2/MdmX complementation. inhibition, % at 8 µM. actives 3% (n = 330,000);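 active means inhibition of at least 50% at 8 µM in the primary screen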
Target sequence (O15151 whole entry, looked up): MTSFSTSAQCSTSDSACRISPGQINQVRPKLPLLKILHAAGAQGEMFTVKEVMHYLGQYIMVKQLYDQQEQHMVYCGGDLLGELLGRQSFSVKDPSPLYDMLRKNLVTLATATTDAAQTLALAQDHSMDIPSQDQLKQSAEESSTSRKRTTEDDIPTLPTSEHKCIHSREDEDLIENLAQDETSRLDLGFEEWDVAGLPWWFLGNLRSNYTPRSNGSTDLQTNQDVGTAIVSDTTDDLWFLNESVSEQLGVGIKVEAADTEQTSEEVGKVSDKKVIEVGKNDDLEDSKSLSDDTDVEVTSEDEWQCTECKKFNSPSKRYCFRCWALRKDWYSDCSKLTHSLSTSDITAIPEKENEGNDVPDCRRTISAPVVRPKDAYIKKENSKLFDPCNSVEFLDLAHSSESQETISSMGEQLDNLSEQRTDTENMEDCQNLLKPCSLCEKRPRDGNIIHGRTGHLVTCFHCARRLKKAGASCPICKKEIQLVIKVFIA
Target sequence (Q00987 whole entry, looked up): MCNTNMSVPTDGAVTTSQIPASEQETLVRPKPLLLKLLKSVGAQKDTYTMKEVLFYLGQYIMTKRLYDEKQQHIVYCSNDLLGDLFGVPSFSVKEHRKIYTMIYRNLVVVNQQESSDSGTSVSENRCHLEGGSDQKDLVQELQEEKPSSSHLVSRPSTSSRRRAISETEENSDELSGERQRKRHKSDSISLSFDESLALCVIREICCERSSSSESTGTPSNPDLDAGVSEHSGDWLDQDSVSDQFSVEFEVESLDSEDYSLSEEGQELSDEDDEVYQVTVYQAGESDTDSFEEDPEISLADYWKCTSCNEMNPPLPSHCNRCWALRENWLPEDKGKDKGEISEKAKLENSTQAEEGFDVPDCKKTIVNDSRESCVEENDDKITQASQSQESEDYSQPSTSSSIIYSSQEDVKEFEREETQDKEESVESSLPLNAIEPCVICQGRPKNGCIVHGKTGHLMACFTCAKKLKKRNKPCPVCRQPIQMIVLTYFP
UPR XBP1 act: activators of adaptive XBP1 UPR arm, primary screen, cell-based, CHO-XBP1 luciferase reporter, luminescence, uHTS; IRE1-XBP1 UPR activation; percent of tunicamycin response, DMSO as zero; activation, % at 20 µM; actives 0.33% (n = 330,000); AID 463104, 2010;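 active means versus positive control, 20 µM dose yields 30% or more activation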;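 further: 100% = tunicamycin at 10 µg/mL and 0% = DMSO only wells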
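Material: CHO-XBP1 cells stably carrying IRE1-XBP1-driven luciferase reporter | Medium: F12 with 10% serum | Compound dosing: 20 µM single concentration, DMSO 1% | Incubation: Overnight seeding at 37 °C, 6 h compound treatment at 37 °C | Detection: Steady-Glo luminescence read | Read-out basis: % activation of reporter signal versus tunicamycin and DMSO controls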
CHOP UPR activ: activators of apoptotic CHOP UPR arm, primary screen, cell-based, CHO-CHOP luciferase reporter, luminescence, uHTS; UPR activation; percent of tunicamycin response over DMSO baseline; activation, % at 10 µM; actives 0.34% (n = 330,000); AID 449763, 2010;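 active means at 10 µM dose, activation of 40% or more, normalized to positive control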;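 further: 100% = tunicamycin at 10 µg/mL and 0% = DMSO alone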
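Evaluation: % reporter activation, DMSO baseline versus tunicamycin full activation; System: CHO-CHOP luciferase reporter cell line; Input: 500 cells/well; Incubation: 6 h compound treatment, 37 °C; Measured by: Steady-Glo luciferase luminescence; Dosing: one dose, 10 µM in 0.5% DMSO; Buffer or medium: F12 medium, 10% FBS; Benchmarks: positive tunicamycin 10 µg/mL, negative DMSO alone.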
T cruzi inh: inhibitors of intracellular T. cruzi growth, primary screen, luminescence, NIH3T3 host cells. T. cruzi beta-gal in NIH3T3, 90 h. inhibition, % (test concentration not listed). actives 1.4% (n = 300,000). AID 1885, 2009;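 active means mean inhibition across valid replicates above about 55%, limit read from the data; inconclusive means mean below that limit but half or more replicates reach it; inactive means mean below it, under half of replicates reach it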;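 further: signal also drops with host cell toxicity which is not excluded here; 0% = plate median of DMSO wells and 100% = zero luminescence signal; higher percent means less beta-gal luminescence so fewer parasites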
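assay system = mouse NIH/3T3 fibroblasts infected with β-gal-expressing T. cruzi Tulahuen C4 | input = 5,000 NIH/3T3 host cells per well | buffer or medium = DMEM plus 2% FBS | timing = 3 h host attachment, then at least 90 h co-culture | measured by = GalScreen luminescence, 60 min | evaluation = luminescence reflecting intracellular parasite burden, expressed as percent inhibition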
Beta cell apopt: inhibitors of cytokine-induced beta cell apoptosis, primary screen, luminescence. actives 0.8% (n = 300,000). INS-1E cytokine-induced death, ATP luminescence, 48 h; percent of positive-control rescue, neutral wells zero. protection from apoptosis, % (no concentration beside the values);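 active means Every replicate reaches about 75%, or at least half do and their mean reaches it too, limit read from the data; inconclusive means At least half of replicates reach the limit but their mean does not; inactive means Under half of replicates reach the limit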;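 further: 0% = cytokine-treated negative control wells and 100% = positive control rescue; higher means more ATP so stronger rescue from cytokine killing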
CSC inhib: cancer stem cell viability inhibitors, primary screen, luminescence | cancer stem cell-like cells viability | inhibition, % at 7.5 µM | actives 1.1% (n = 300,000) | AID 2717, 2010; in the data active means inhibition above about 75%; inconclusive means no clear call, values can overlap the other calls; tested in HMLE shEcad cells
Mdm2 MdmX conf: Mdm2-MdmX complex disruptors, retested hits, confirmation, luminescence, single concentration; shares compounds with Mdm2-MdmX inh; Mdm2-MdmX binding, luminescent assay; actives 55% (n = 10,000); inhibition, % at 8 µM; in the data active means inhibition above about 40%
Full FLuc ctr: full-length luciferase signal inhibition, confirmation, counter-screen for Mdm2/MdmX interaction inhibitor project, cell-based, single concentration, SaOS-2; shares compounds with Mdm2-MdmX inh; SaOS-2 full-length luciferase counterscreen, luminescence; inhibition, % at 8 µM; actives 77% (n = 6,200); AID 504607, 2011;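 active means mean inhibition at 8 µM reaching about 37%, which flags the compound as non-specific, limit read from the data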;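 further: p53-null SaOS-2 cells with luciferase driven by a doxycycline-inducible promoter; compound on cells about two nights before reading with doxycycline added after day one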
Starred values were filed as active, the others as inactive; ? = inconclusive; nt = not tested or not shown. Rows were chosen to be rich in hits. Some 5% of all compounds tested hit in one or more screens of this group.

SMILES	Mdm2-MdmX inh	UPR XBP1 act	CHOP UPR activ	T cruzi inh	Beta cell apopt	CSC inhib	Mdm2 MdmX conf	Full FLuc ctr
O=C(CN1c2ccccc2Sc2ccccc21)NNC(=O)Nc1cccc(Cl)c1	67*	-1	2	-7	?	82*	24	90*
O=C(c1cccc(N2CCCC2=O)c1)N1CCN(c2cccc(Cl)c2)CC1	57*	-4	0	-1	16	-23	68*	48*
O=C(CN(c1cccc(Br)c1)S(=O)(=O)c1ccccc1)N/N=C/c1cc([N+](=O)[O-])ccc1O	52*	-4	-2	-18	nt	23	35	nt
COc1ccc(-c2noc(CCC(=O)Nc3cccnc3)n2)cc1	9	-3	0	0	-2	7	nt	nt
O=C(O)c1ccc(OCc2cn3ccccc3n2)cc1	21	-1	1	-21	-6	-3	nt	nt
COc1ccc2cc(CN(CC3CCCO3)C(=O)Nc3ccccc3OC)c(=O)[nH]c2c1 (stereo not drawn)	59*	8	3	11	11	47	53*	63*
C/C(=N/NC(=O)CNC(=O)CCc1ccccc1)c1ccc(Cl)c(Cl)c1	19	1	-2	8	-9	-10	nt	nt
Cc1ccc(C(NC(=O)N2CCOCC2)=C(Cl)Cl)cc1F	51*	-5	-3	-28	-12	40	12	nt
O=C(CC1C[C@H](C(=O)N2CCOCC2)[C@@]2(CCC3CCCC3)c3[nH]c4ccccc4c3CCN2C1=O)NCC12CC3CC(CC(C3)C1)C2 (stereo partly drawn)	84*	11	22	nt	3	nt	68*	38*
CC1=CC(=Nc2c(C)n(C)n(-c3ccccc3)c2=O)C=C(C)C1=O	77*	-3	2	-35	nt	12	26	nt
CC(=O)Nc1ccnn1C1CCN(C(=O)c2cccc(C)c2C)CC1	12	-2	-1	11	-3	7	nt	nt
O=C(CN1C(=O)c2ccccc2S1(=O)=O)c1ccc2c(c1)OCCCO2	95*	-11	-11	-9	-8	-7	81*	56*
Cc1cc(C(=O)CN2C(=O)c3ccccc3C2=O)c(C)n1Cc1cccs1	68*	-4	-1	12	nt	-12	67*	102*
Cc1cccc(NC(=O)CCc2c(C)nc3ncnn3c2C)n1	13	-1	-1	-11	-4	0	nt	nt
Cc1ccc(C(=O)N2CCN(c3ccc(NC(=O)Cc4ccccc4)cc3)CC2)cc1	16	-1	0	3	2	-10	nt	nt
CC(C)C(=O)NNC(=O)c1ccccn1	7	0	5	-2	0	-14	nt	nt
CCOc1cccc(/C=N/Nc2ccc(S(=O)(=O)N(CC)CC)cn2)c1O	81*	0	-1	8	117*	117*	85*	55*
COc1ccc(CN2C(=NC(=O)c3ccccc3)SC3CS(=O)(=O)CC32)cc1 (stereo not drawn)	50*	-6	-1	25	2	-11	5	nt
Cc1ccc2c(c1)-c1c(ssc1=S)C(C)(C)N2C(=O)c1ccco1	57*	2	0	21	-16	48	37	nt
Cc1cc2cc(CCNC(=O)C3c4ccccc4Oc4ccccc43)c(=O)[nH]c2cc1C	63*	7	4	-1	-12	-6	14	nt
COc1cc(CNC(C)(C)CO)cc(Br)c1OCc1ccc(Cl)cc1Cl	55*	2	0	50	3	?	40*	102*
Cc1cc(C(=O)N/N=C/c2c(C)nn(-c3ccccc3)c2C)n[nH]1	25	6	0	-33	-5	3	nt	nt
CCOc1cc(CNc2ccc3c(c2)OCCO3)cc(Br)c1OCC	73*	-3	-3	43	17	54	70*	62*
COc1ccc(/C=N/NC(=O)c2csc(-n3nc(C)cc3C(F)(F)F)n2)cc1	50*	1	-3	-7	1	54	48*	70*
CN1CCN(S(=O)(=O)c2ccc(N3CCN(c4ccc(O)cc4)CC3)c([N+](=O)[O-])c2)CC1	11	-3	-2	5	0	0	nt	nt
SMILES	Mdm2-MdmX inh	UPR XBP1 act	CHOP UPR activ	T cruzi inh	Beta cell apopt	CSC inhib	Mdm2 MdmX conf	Full FLuc ctr
Cc1c(Cl)cccc1N/C(SCC(=O)N1CCCCCC1)=C(/C#N)c1nc2ccccc2s1	91*	4	3	42	40	5	66*	36
CC(=O)c1sc2c(c1OC(=O)c1ccc(Cl)cc1Cl)c(=O)n(-c1ccccc1)c(=S)n2-c1ccccc1	95*	8	15	8	-1	67	92*	12
C=CC[C@@H](CC(=O)N[C@@H](CO)Cc1ccccc1)C(=O)N[C@H](COC(=O)[C@@H](CC=C)Cc1ccc(F)cc1)Cc1ccccc1	53*	-2	1	nt	-9	-17	35	55*
Cc1nn(-c2ccc([N+](=O)[O-])cc2)c2c1C(c1cccc(Br)c1)N1C(=N2)C(=O)Nc2ccccc21 (stereo not drawn)	60*	1	17	82*	nt	9	26	nt
Cc1cccc(NC(=O)COC(=O)c2cccc3c2C(=O)c2ccccc2C3=O)c1C	31	1	5	1	5	8	nt	nt
CN1C(=O)/C(=C/c2ccc(OCc3ccc(F)cc3)cc2)NC1=S	27	2	7	-3	nt	nt	nt	nt
O=C(Nc1nc2cc3c(cc2s1)OCCO3)c1cccs1	-13	-5	-4	0	18	28	nt	nt
Cc1cccc(C=Nc2ccccc2C(N)=O)c1	42	1	4	-11	8	-1	nt	nt
Cc1ccc(-n2c(=O)c3ccc(C(=O)NCc4ccco4)cc3n(Cc3ccccc3C#N)c2=O)cc1	29	-3	-3	3	nt	nt	nt	nt
COc1cc2c(cc1OC)C(c1ccccc1C)CC(=O)N2 (stereo not drawn)	13	-1	-1	8	-2	-14	nt	nt
COc1cc(NC(=O)c2cc(-c3ccccc3)nc3c2cnn3C(C)C)cc(OC)c1OC	63*	-8	5	nt	26	29	28	nt
CCCCCCCCC[n+]1cccc2c3ccccc3ccc21	91*	15	9	59*	111*	58	87*	57*
